This excerpt belongs to a sample that is enriched for hits.
PfG6PD inh: PfG6PD (Plasmodium falciparum) enzyme inhibition | PfGluPho enzyme, NADPH resazurin-diaphorase fluorescence | inhibition, % at 20 µM | 350,000 compounds, 0.78% hits | AID 504690;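 active = inhibition reaching at least a set limit at 20 µM in the primary screen, cut at about 59% in these data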;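 note: 0% = DMSO wells with substrate and 100% = DMSO wells lacking glucose-6-phosphate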
L major viab: inhibitors of Leishmania major promastigote growth; inhibition, % at 10 µM; 200,000 compounds, 9% hits; Leishmania major promastigotes, resazurin fluorescence viability; AID 1063;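 note: promastigotes grown with compound for 44 hours at 28 °C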
G6PDH counter: inhibits Leuconostoc G6PDH, flagging false hits in G6PDH-based assays. Purified L. mesenteroides G6PDH, diaphorase/resazurin coupled fluorescence, 45 min. 200,000 compounds, 0.12% hits. inhibition, % at 5 µM
DTT redox prof: compounds producing H2O2 with reducing agent – biochemical, NIH compound library profiling, artefact control for MLSCN library redox annotation, primary screen; AID 878; 200,000 compounds, 0.03% hits; DTT-dependent redox cycling H2O2, phenol red/HRP absorbance; 100% = 100 µM peroxide control, 0% = buffer; activation, % at 10 µM;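 active = activation of at least 50% relative to the plate's high and low controls in the primary single-dose screen; inactive = activation below 50%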;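 note: compound incubated with DTT at 0.8 mM final as the reducing agent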
Diaph inh CS: inhibits diaphorase or chemically oxidizes, flagging diaphorase assay artifacts. diaphorase resazurin-to-resorufin fluorescence, NADH, 16 min; bacterial (C. kluyveri) enzyme, not human. inhibition, % at 20 µM. 190,000 compounds, 0.69% hits. AID 1217;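 active = primary screen inhibition at 20 µM above a set limit, cut at about 50% in these data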;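 note: plate controls were DMSO with full reaction for no effect and wells lacking NADH for full effect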
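Detection: fluorescence of resorufin formed from resazurin, Ex 544/Em 590 nm; test system: Clostridium kluyveri diaphorase enzyme; amount: 0.14 U/mL diaphorase, enzyme working solution; times: 16-min room-temperature incubation before reading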
Diaph act CS: diaphorase activation or chemical reduction counter-screen | Diaphorase/resazurin coupled assay, resorufin fluorescence, 16 min; active compounds read high; 1 = vehicle wells, 0 = NADH-free wells | activation factor at 20 µM | 190,000 compounds, 0.005% hits | AID 1229;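 active = diaphorase activity raised at least twofold by the compound at 20 µM; inactive = activation factor below 2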
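Material: bacterial diaphorase enzyme (C. kluyveri); amount: enzyme 0.07 U/mL final; reagent: NADH substrate 0.114 mM plus resazurin dye 0.1 mM, final; doses: single compound dose of 20 µM, 1% DMSO final; timing: 16 min enzyme reaction, ambient temperature; measured by: fluorescence of resorufin, 544 nm excitation, 590 nm emission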
Active calls of the source: *. Cut-off read from the data, not from the text of the source, unless noted: active = inhibition above about 50%; inactive = the rest.

What do the screens show for `Cc1ccc(Sc2cc(NCCCO)c([N+](=O)[O-])c3nonc23)cc1`?
PfG6PD inh: 11

What do the screens show for `Cc1ccc(-n2cc(CNCCCn3ccnc3C)c(-c3ccc(F)cc3)n2)cc1`?
PfG6PD inh: 8; L major viab: 100*; G6PDH counter: 7; DTT redox prof: 1; Diaph inh CS: -72; Diaph act CS: 1.7

How did COc1ccc(NC(=S)N(CCN(C)C)C(C)c2ccco2)cc1 (stereo not given) do in these assays?
PfG6PD inh: 2; L major viab: 51*; G6PDH counter: -2; DTT redox prof: 0; Diaph inh CS: 18; Diaph act CS: 0.8

How did Cc1ccc2nc(/C(C#N)=C\c3ccc(Oc4ccc([N+](=O)[O-])cn4)cc3)[nH]c2c1 do in these assays?
PfG6PD inh: -14; L major viab: 99*; G6PDH counter: -3; DTT redox prof: 0; Diaph inh CS: 10; Diaph act CS: 0.9

Results for N#Cc1ccccc1NC(=O)CNc1ccccc1N1CCCCC1 ?
PfG6PD inh: 12; L major viab: 71*; G6PDH counter: 8; DTT redox prof: 0; Diaph inh CS: 24; Diaph act CS: 0.8

How did CCn1c(-c2ccc3[nH]c(C)c(C)c3c2)n[nH]c1=S do in these assays?
PfG6PD inh: 21; L major viab: 5; G6PDH counter: 4; DTT redox prof: 2; Diaph inh CS: 16; Diaph act CS: 0.8

How did COc1ccc(-c2nnc(NC(=O)c3ccc(S(=O)(=O)N4COCC4(C)C)cc3)o2)cc1 do in these assays?
PfG6PD inh: -19; L major viab: 99*; G6PDH counter: 4; DTT redox prof: 3; Diaph inh CS: 12; Diaph act CS: 0.9

Results for O=S(=O)(Nc1ccc2c(c1)nc1n2CCN(Cc2ccccc2)C1)c1ccc(Cl)cc1 ?
PfG6PD inh: 1; L major viab: 97*; G6PDH counter: -1; DTT redox prof: 0; Diaph inh CS: 12; Diaph act CS: 0.9

What do the screens show for `O=C(NCCOc1ccc(Cl)cc1)C(=O)NCC1CCCO1` (stereo not given)?
PfG6PD inh: 3; L major viab: -5; G6PDH counter: 10; DTT redox prof: 0; Diaph inh CS: 51*; Diaph act CS: 0.5

What do the screens show for `CCOC(=O)C1CCCN(c2nc3ccccc3nc2NS(=O)(=O)c2ccc(C)cc2)C1` (stereo not given)?
PfG6PD inh: -11

What do the screens show for `Cc1ccc(C(=O)OCC(=O)NCc2ccc(F)cc2)o1`?
PfG6PD inh: -3

How did O=C(Nc1ccc2c(c1)OCCO2)c1cc2sccc2n1Cc1ccc(F)cc1 do in these assays?
PfG6PD inh: 51; L major viab: 97*; G6PDH counter: 8; DTT redox prof: -3; Diaph inh CS: 25; Diaph act CS: 0.7

How did Cc1cccc(C(=O)OCC(=O)NC(=O)NC2CCCCC2)c1 do in these assays?
PfG6PD inh: 22

What do the screens show for `Clc1cccc(Cl)c1OCCCCN1CCCCC1`?
PfG6PD inh: 6

What do the screens show for `COC(=O)Oc1ccc(/C=C/C(=O)OC(C)C)cc1OC(=O)OC`?
PfG6PD inh: -34; L major viab: 80*; G6PDH counter: 18; DTT redox prof: 0; Diaph inh CS: 11; Diaph act CS: 0.9

What do the screens show for `Cc1ccc(Nc2nc(CSc3nnc(-c4ccccc4)n3C)cs2)cc1`?
PfG6PD inh: 17; L major viab: 95*; G6PDH counter: 4; DTT redox prof: 0; Diaph inh CS: 20; Diaph act CS: 0.8

What do the screens show for `CC1CCN(S(=O)(=O)c2ccc(S(=O)(=O)N3CCCC3)cc2)CC1`?
PfG6PD inh: -6

Results for CC(C)C(C(=O)NCC1CCCO1)N(C(=O)CNS(=O)(=O)c1ccccc1)C1CCCCC1 (stereo not given) ?
PfG6PD inh: -2

How did CCOc1ccc2cc(/C=C/C(=O)c3ccco3)c(Cl)nc2c1 do in these assays?
PfG6PD inh: 9; L major viab: 64*; G6PDH counter: -2; DTT redox prof: 0; Diaph inh CS: 8; Diaph act CS: 0.9

Results for COc1ccc(N2CCN(C(c3ccccc3)c3nnnn3Cc3ccc(F)cc3)CC2)cc1 (stereo not given) ?
PfG6PD inh: 28; L major viab: 66*; G6PDH counter: 4; DTT redox prof: 1; Diaph inh CS: 34; Diaph act CS: 0.7

Results for O=C(c1cc2nc(-c3ccc(F)cc3)cc(C(F)(F)F)n2n1)N1CCCCC1c1cccnc1 (stereo not given) ?
PfG6PD inh: 2; L major viab: 96*; G6PDH counter: -1; DTT redox prof: 0; Diaph inh CS: 13; Diaph act CS: 0.9

What do the screens show for `C/C(=N\NC(=O)c1ccc(F)cc1)c1ccc(NC(=O)Cc2ccccc2)cc1`?
PfG6PD inh: -1

How did Cc1nc(SCC2(C)CC2(Cl)Cl)n[nH]1 (stereo not given) do in these assays?
PfG6PD inh: 10; L major viab: -8; G6PDH counter: 6; DTT redox prof: 0; Diaph inh CS: 1; Diaph act CS: 1

What do the screens show for `c1ccc(-c2csc(Nc3cccnc3)n2)nc1`?
PfG6PD inh: 7; L major viab: 58*; G6PDH counter: 12; DTT redox prof: 2; Diaph inh CS: 6; Diaph act CS: 0.9

How did CCOc1ccc(NS(=O)(=O)c2cc(C(=O)N3CCCC3)ccc2Cl)cc1 do in these assays?
PfG6PD inh: 3

How did Cn1c(CN2CCCCC2)nc2cc(NC(=O)c3ccccc3)ccc21 do in these assays?
PfG6PD inh: 10; L major viab: 15; G6PDH counter: -20; DTT redox prof: -1; Diaph inh CS: 11; Diaph act CS: 0.9

Results for Cc1ccc(CN(Cc2cccnc2)C(=O)CN2C(=O)COc3ccccc32)o1 ?
PfG6PD inh: 21; L major viab: 73*; G6PDH counter: 2; DTT redox prof: 1; Diaph inh CS: 24; Diaph act CS: 0.8

How did Cc1ccc(NC(=O)CN2CCC(NC(=O)Cc3ccccc3)CC2)c(C)c1 do in these assays?
PfG6PD inh: -7; L major viab: 70*; G6PDH counter: 1; DTT redox prof: 0; Diaph inh CS: 8; Diaph act CS: 0.9

Results for O=C1/C(=C/c2ccc(O)c(O)c2)SC(=S)N1Nc1ccccc1 ?
PfG6PD inh: -2; L major viab: 78*; G6PDH counter: 4; DTT redox prof: -4; Diaph inh CS: 56*; Diaph act CS: 0.4

Assay outcomes: PubChem BioAssay, several laboratories
